Experimental data collected from several papers.
Compare with care: the assays were run in different laboratories.
Organism: Severe acute respiratory syndrome coronavirus 2
Mode: inhibitor

SMILES | read-out | cell line | time | setting | IC50 [nM]
O=C(Nc1ccc([N+](=O)[O-])cc1Cl)c1cc(Cl)ccc1O | viral entry | HeLa-ACE2 | – | pseudovirus | 1350
CCC(CC)COC(=O)[C@H](C)N[P@](=O)(OC[C@H]1O[C@@](C#N)(c2ccc3c(N)ncnn23)[C@H](O)[C@@H]1O)Oc1ccccc1 | viral replication | A549-hACE2-TMPRSS2 | 24 h | – | 100
COc1ncc(-c2cn([C@@H]3O[C@](F)(COC(=O)C(C)C)[C@@H](OC(=O)C(C)C)[C@H]3OC(=O)C(C)C)cn2)c(N)n1 | viral replication | A549-ACE2 | 24 h | – | 41900
Cc1ccccc1-n1nnnc1Sc1ccc(C(=O)c2ccccc2)cc1[N+](=O)[O-] | viral replication | A549-hACE2-TMPRSS2 | 24 h | – | 25300
Cc1ccc(NC(=O)C2(c3ccc4c(c3)OC(F)(F)O4)CC2)nc1-c1cccc(C(=O)O)c1 | viral replication | Caco-2 | – | replicon | 964
Cc1cn2nc([C@@H]3CCCCN3C(=O)c3cc(Cl)ccc3NS(C)(=O)=O)cc2nc1N1CC[C@H](N)C1 | viral entry | HeLa-ACE2 | – | pseudovirus | 320
COc1nc(N)ncc1-c1cn([C@@H]2O[C@](F)(CO)[C@@H](O)[C@H]2O)cn1 | viral replication | A549-ACE2 | 24 h | – | > 100000
O=c1[nH]c2ccccc2n1C1CCN(CCCC(c2ccc(F)cc2)c2ccc(F)cc2)CC1 | viral replication | Calu-3 | – | replicon | 4910
CC(C)C(=O)OC[C@@]1(F)O[C@@H](n2cnc(-c3c[nH]c(=O)[nH]c3=O)c2)[C@H](OC(=O)C(C)C)[C@@H]1OC(=O)C(C)C | viral replication | A549-ACE2 | 24 h | – | 49800
CCOc1nc2cccc(C(=O)O)c2n1Cc1ccc(-c2ccccc2-c2nnn[nH]2)cc1 | viral replication | Caco-2 | – | replicon | 714
